# Reference: paper PMC9977173 (Science Advances, 2023)
# Where a SMILES comes first, the peptide text is derived from it. Bridges are numbered along the chain shown (N, C = ends). Roman numbers before positions name the chains, in order. The star is where a group is joined. X1 = O=C(Cn1cc(CCCC(=O)*)nn1)NC(COCc1cn(CCO[C@H]2O[C@H](CO)[C@@H](O)[C@H](O)[C@@H]2O)nn1)(COCc1cn(CCO[C@H]2O[C@H](CO)[C@@H](O)[C@H](O)[C@@H]2O)nn1)COCc1cn(CCO[C@H]2O[C@H](CO)[C@@H](O)[C@H](O)[C@@H]2O)nn1
# Experiments:
# EJ xenograft tumor [1] = experiment: Antitumor efficiency in EJ xenograft mice; type: in vivo, mouse; details: intravenous, 100 μl; for tumor growth inhibition rate, EJ xenograft: 18 days, PepCXCR4 and bsGP 500 μM, plerixafor 100 μM
# Summary of the method: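 BALB/c nude mice (6 to 8 weeks, 16 to 18 g) received 5 × 10⁶ EJ cells in 100 µl s.c. in the right flank. Mice were randomised into groups of n = 6. Saline, test compound (500 µM, 100 µl) or plerixafor (100 µM, 100 µl) was given i.v. by tail vein once a day for five doses. Tumor volume was measured by calipers and body weight recorded every other day.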
# [2] = system: MB49-Luc orthotopic bladder cancer; details: mouse, in vivo
# [3] = system: CXCR4 (breast and pancreatic cancer); details: cited from earlier work
# CD206 [4] = molecular target: T1, CD206 (Homo sapiens, UniProt P22897); details: read-out: Kd of mannose; cited from earlier work
# [5] = Secondary structure by CD and FTIR; type: physicochemical; details: CD: 10 μM, deionized water, 25°C, 1 hour; FTIR: 100 μM, distilled water, 60 min
# Summary of the method: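 For CD, test compound (10 µM) was dissolved in deionized water at 25°C for 1 h and scanned at 500 nm/min with 0.5 nm resolution, with solvent background subtracted. For FTIR, samples were freshly prepared at 100 µM in distilled water for 60 min, dried on calcium fluoride tablets and recorded.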
# CD206 [6] = molecular target: T1, CD206; experiment: Microscale thermophoresis binding to CD206; details: Kd 3.48 μM versus mannose ~1000 μM
# EJ cells (CXCR4) = experiment: CLSM imaging of bsGP; type: cell-based, human
# RAW264.7 cells [7] = experiment: CLSM imaging of bsGP; type: cell-based; details: Cy-labeled bsGP
# EJ cells [8] = experiment: SEM of nanofibrils on EJ cell surface; type: cell-based, human; details: 50 μM, 12 and 24 hours
# Summary of the method: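 EJ cells (1 × 10⁵ per well) were seeded on silicon wafers and cultured 12 h. Saline or test compound (50 µM) was then added for a further 12 and 24 h. The cell surface was examined by scanning electron microscopy.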
# EJ cells [9] = experiment: Cell viability; type: cell-based, human; details: 50 μM, 24 hours, CCK-8; n = 3
# Summary of the method: (§1)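 Cells were seeded at 5 × 10⁴ per well in RPMI 1640 and cultured overnight at 37°C, 5% CO₂. Test compound was added at 10, 20, 50, 100, 200 or 500 µM for 24 h, then CCK-8 for 2 h at 37°C. Absorbance was read at 450 nm against a 690 nm reference. Viability = (A_s − A_b)/(A_c − A_b) × 100% versus saline-treated wells. Run in triplicate.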
# RAW264.7 cells [10] = experiment: Cell viability; type: cell-based; details: 50 μM, 24 hours, CCK-8; n = 3
# Summary of the method: as §1
# [11] = system: tumor tissue in orthotopic bladder cancer mice; experiment: Tumor penetration by immunofluorescence of frozen sections; type: in vivo, mouse; details: Cy-labeled bsGP; distance from vessels, compared with antibody
# Summary of the method: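 Orthotopic EJ xenograft nude mice with tumors of about 200 mm³ received saline or test compound (500 µM, 100 µl) by intravesical instillation. Frozen tumor sections were imaged by confocal microscopy.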
# EJ cells [12] = experiment: Colony formation assay; type: cell-based, human; details: versus saline and PepCXCR4
# Summary of the method: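 EJ cells (200 per well) were grown in DMEM in six-well plates at 37°C, 5% CO₂ until visible colonies appeared. Colonies were rinsed twice with saline, fixed in 4% paraformaldehyde for 15 min and stained with Giemsa for 10 to 30 min. They were photographed and counted. Colony formation efficiency = clones/inoculated cells × 100%.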
# EJ cells [13] = experiment: Transwell migration assay; type: cell-based, human; details: 50 μM, 24 hours; versus saline and PepCXCR4
# Summary of the method: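 EJ cells (1 × 10⁵) in 150 µl serum-free DMEM were placed in the upper Transwell chamber with saline or test compound (50 µM). Complete medium was in the lower chamber. After 24 h, non-migrated cells were swabbed away. Migrated cells were fixed in 4% paraformaldehyde, stained with 0.05% crystal violet for 10 min, photographed and counted.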
# [14] = system: pErk and pAkt (CXCR4 downstream) in EJ cells; experiment: Western blot of Erk and Akt phosphorylation in EJ cells; type: cell-based, human; details: for phosphorylation of Erk and Akt: 50 μM, 24 hours
# Summary of the method: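 EJ cells were lysed in buffer with protease inhibitor and centrifuged 15 min; protein was measured by BCA. 30 µg protein was run on SDS-PAGE and transferred to PVDF. Membranes were blocked 1 to 2 h at room temperature in 5% nonfat milk, 0.1% Tween 20, 10 mM TBS. Primary antibody was applied overnight at 4°C, then secondary for 1 to 2 h at room temperature. Detection was by chemiluminescence.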
# [15] = system: pErk and pAkt in tumor tissues; experiment: Immunohistochemistry of pErk and pAkt in EJ tumor tissues; type: in vivo, mouse; details: EJ xenograft, versus saline
# MB49-Luc tumor = experiment: Antitumor efficiency in MB49-Luc tumor-bearing mice; type: in vivo, mouse; details: 500 μM, 100 μl, five doses
# orthotopic bladder tumor = type: in vivo, mouse; details: 500 μM, 100 μl, intravesical instillation
# Summary of the method: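 Once bladder tumor growth was confirmed, test compound (500 µM, 100 µl) was instilled intravesically and kept in the bladder for 60 min. Whole-body fluorescence was scanned with IVIS at 1, 4, 8, 12, 24, 48 and 72 h. The bladder was exteriorised and imaged ex vivo at 1 h after infusion.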
# NF-κB in RAW264.7 cells = experiment: Western blot of NF-κB phosphorylation in RAW264.7 cells; type: cell-based; details: 50 μM, 24 hours; compared with mannose
# NF-κB in tumor tissues = experiment: Western blot of NF-κB phosphorylation in tumor tissues; type: in vivo, mouse; details: 500 μM, 100 μl, every 2 days, five times; compared with mannose
# [16] = system: M2-like (CD206) and M1-like (CD86) macrophages; experiment: Flow cytometry of TAM polarization in tumors; type: in vivo, mouse
# [17] = system: TNF-α, IL-12, IL-10 and TGF-β; experiment: Intratumoral cytokines in homogenized tumor tissues; type: in vivo, mouse; details: versus saline and PepCXCR4
# [18] = system: CD8^+ T cells and Tregs in tumor; experiment: Flow cytometry of tumor T cells; type: in vivo, mouse
# [19] = system: CD86^+ and CD206^+ TAMs, CD4^+ and CD8^+ T cells; experiment: Multiplex immunofluorescence of whole tumor slices; type: in vivo, mouse; details: for CD4^+ T cells in whole tumor slice: saline 1.74%
# [20] = system: CD86^+ and CD206^+ TAMs, CD4^+ and CD8^+ T cells proximal to CXCR4^+ tumor cells; experiment: Spatial distance of immune cells to CXCR4^+ tumor cells; type: in vivo, mouse
# [21] = system: tumor fibrosis in MB49-Luc tumor; experiment: Tumor fibrosis; type: in vivo, mouse; details: versus saline and PepCXCR4
# EJ xenograft tumor [22] = details: 500 μM, 100 μl, intravenous
# [23] = MB49-Luc, C57BL/6, 500 μM, 100 μl, every other day, five times
# [24] = immunofluorescence, versus saline
# T1 sequence (P22897 19-1456, species assumed): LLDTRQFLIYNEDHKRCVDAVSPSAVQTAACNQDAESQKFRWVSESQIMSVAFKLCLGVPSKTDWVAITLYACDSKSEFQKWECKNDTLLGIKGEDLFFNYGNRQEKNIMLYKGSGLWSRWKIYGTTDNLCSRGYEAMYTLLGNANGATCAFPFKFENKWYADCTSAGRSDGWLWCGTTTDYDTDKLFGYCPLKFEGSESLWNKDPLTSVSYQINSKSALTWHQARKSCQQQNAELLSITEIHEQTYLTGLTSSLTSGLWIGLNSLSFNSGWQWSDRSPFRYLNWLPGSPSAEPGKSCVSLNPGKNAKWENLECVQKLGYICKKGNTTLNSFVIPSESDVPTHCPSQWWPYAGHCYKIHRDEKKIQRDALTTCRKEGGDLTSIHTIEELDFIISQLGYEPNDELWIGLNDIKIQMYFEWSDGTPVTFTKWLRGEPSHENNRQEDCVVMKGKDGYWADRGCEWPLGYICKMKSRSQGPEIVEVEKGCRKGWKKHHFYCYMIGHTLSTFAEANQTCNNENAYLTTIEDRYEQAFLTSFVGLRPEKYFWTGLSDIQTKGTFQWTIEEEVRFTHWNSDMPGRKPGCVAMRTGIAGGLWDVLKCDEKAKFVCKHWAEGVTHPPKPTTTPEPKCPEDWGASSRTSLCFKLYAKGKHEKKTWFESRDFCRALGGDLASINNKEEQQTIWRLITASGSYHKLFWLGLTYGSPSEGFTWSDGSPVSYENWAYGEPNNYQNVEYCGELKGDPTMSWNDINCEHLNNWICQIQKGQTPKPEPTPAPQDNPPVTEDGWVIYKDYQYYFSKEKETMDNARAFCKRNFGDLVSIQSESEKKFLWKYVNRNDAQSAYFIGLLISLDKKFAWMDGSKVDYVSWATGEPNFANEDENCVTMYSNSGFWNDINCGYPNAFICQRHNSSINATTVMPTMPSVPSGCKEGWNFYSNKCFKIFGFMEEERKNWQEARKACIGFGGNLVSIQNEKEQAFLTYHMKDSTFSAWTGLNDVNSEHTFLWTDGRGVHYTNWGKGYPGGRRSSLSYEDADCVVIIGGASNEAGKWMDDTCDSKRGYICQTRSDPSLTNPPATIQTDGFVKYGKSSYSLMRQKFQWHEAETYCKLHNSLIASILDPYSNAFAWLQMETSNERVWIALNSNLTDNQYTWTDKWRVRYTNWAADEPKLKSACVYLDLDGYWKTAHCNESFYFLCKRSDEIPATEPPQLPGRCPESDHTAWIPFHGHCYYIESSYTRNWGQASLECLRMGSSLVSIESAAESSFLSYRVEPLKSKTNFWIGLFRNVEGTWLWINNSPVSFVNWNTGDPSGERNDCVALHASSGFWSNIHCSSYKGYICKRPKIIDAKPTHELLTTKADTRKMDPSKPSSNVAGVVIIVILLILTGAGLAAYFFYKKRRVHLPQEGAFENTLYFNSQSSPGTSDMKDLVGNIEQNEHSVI
molecule,measurement,setting,value
c1cc(CN2CCCNCCNCCCNCC2)ccc1CN1CCCNCCNCCCNCC1 [plerixafor],"tumor growth inhibition rate, EJ xenograft",EJ xenograft tumor [1],32%
same,recurrence rate,[2],100%
same,survival rate at 60 days,[2],0%
same,"effect on tumor apoptosis, metastasis and intratumoral Tregs",[3],"substantially promote tumor apoptosis, reduce tumor metastasis, and selectively decrease intratumoral Tregs"
"C[C@H]1c2cccc(O)c2C(=O)C2=C(O)[C@]3(O)C(=O)C(C(N)=O)=C(O)[C@@H](N(C)C)[C@@H]3[C@@H](O)[C@@H]21 [Dox, doxycycline]",recurrence rate,[2],89%
same,survival rate at 60 days,[2],11%
OC[C@H]1OC(O)[C@@H](O)[C@@H](O)[C@@H]1O (stereo partly drawn) [mannose],Kd,CD206 [4],~1000 µM
CC(C)C[C@H](NC(=O)[C@H](Cc1ccc(O)cc1)NC(=O)CNC(=O)[C@H](CC(C)C)NC(=O)[C@@H]1CCCN1C(=O)CCCc1cn(CC(=O)NC(COCc2cn(CCO[C@H]3O[C@H](CO)[C@@H](O)[C@H](O)[C@@H]3O)nn2)(COCc2cn(CCO[C@H]3O[C@H](CO)[C@@H](O)[C@H](O)[C@@H]3O)nn2)COCc2cn(CCO[C@H]3O[C@H](CO)[C@@H](O)[C@H](O)[C@@H]3O)nn2)nn1)C(=O)NCC(=O)NCCCC[C@H](NC(=O)[C@H](CCCCN)NC(=O)[C@H](CC(=O)O)NC(=O)[C@@H]1CCCN1C(=O)[C@H](CCCNC(=N)N)NC(=O)[C@H](Cc1c[nH]cn1)NC(=O)[C@H](Cc1c[nH]c2ccccc12)NC(=O)[C@H](CO)NC(=O)[C@H](C)NC(=O)CNC(=O)[C@@H](N)CC(C)C)C(=O)N[C@@H](CC(C)C)C(=O)N[C@H](C(=O)N[C@@H](Cc1ccccc1)C(=O)N[C@@H](Cc1ccccc1)C(=O)N[C@@H](C)C(=O)N[C@@H](CCC(=O)O)C(=O)N[C@@H](CS)C(=O)NCC(=O)O)C(C)C [bsGP] (I: H-LGASWHRPDKKLVFFAECG-OH / II: X1-PLGYLG; amide I:11-II:C; N-terminus and C-terminus assumed),secondary structure,[5],random coil structure
same,affinity relative to mannose,CD206 [6],about 300 fold
same,localization on EJ cells,"EJ cells (CXCR4); Cy-labeled bsGP, 50 μM, pH 7.4, saline, 37°C, 15 min",observed on the cytomembrane of tumor cells (EJ)
same,colocalization with GFP-encoded CXCR4,EJ cells (CXCR4); EJ cells transfected with GFP-encoded CXCR4,Overlapping green fluorescence (CXCR4) with red fluorescence (bsGP)
same,localization on RAW264.7 cells,RAW264.7 cells [7],observed on the cytomembrane
same,nanofibrillar network on EJ cell surface,EJ cells [8],presence of a nanofibrillar network
same,effect on viability of EJ cells,EJ cells [9],no substantial impact
same,effect on viability of RAW264.7 cells,RAW264.7 cells [10],no substantial impact
same,penetration in tumor tissue,[11],deep penetration capability
same,cell proliferation capacity,EJ cells [12],substantially decreased
same,migration capacity,EJ cells [13],evidently decreased
same,"dose dependence of MAPK pathway suppression (pErk, pAkt)","[14]; 0, 20, 50 and 100 μM for 24 hours, 50 μM for 0, 24, 36, 48 hours",suppressed in a dose-dependent manner
same,phosphorylation of Erk and Akt,[14],strongly inhibited
same,"body weight loss, EJ xenograft","EJ xenograft tumor [1]; 500 μM, five doses",no obvious loss of body weight
same,phosphorylation levels of Erk and Akt in tumor tissues,[15],strongly inhibited
same,"body weight loss, MB49-Luc",MB49-Luc tumor,no obvious loss of body weight
same,fluorescence signal at the tumor site,orthotopic bladder tumor,evident fluorescence signals
same,NF-κB phosphorylation in RAW264.7 cells,NF-κB in RAW264.7 cells,effectively activated
same,NF-κB phosphorylation in tumor tissues,NF-κB in tumor tissues,effectively activated
same,increase of M1-like TAMs,[16]; from 14.2 to 25.4%,approximately 11.2%
same,decrease of M2-type macrophages,[16]; from 29.2 to 17.3%,approximately 11.9%
same,intratumoral secretion of IL-10,[17],down-regulated
same,intratumoral secretion of IL-12,[17],substantially up-regulated
same,intratumoral secretion of TGF-β,[17],down-regulated
same,intratumoral secretion of TNF-α,[17],substantially up-regulated
same,CD4^+Foxp3^+ Tregs,[18]; saline 8.58%,6.80%
same,granzyme B^+CD8^+ T cells,[18]; saline 9.44%,19.60%
same,proportion of CD45^+CD3^+CD8^+ T cells,[18]; saline 16.3%,25.8%
same,CD4^+ T cells in whole tumor slice,[19]; [23],4.35%
same,CD206^+ M2-like TAMs in whole tumor slice,"[19]; MB49-Luc, C57BL/6, 500 μM, 100 μl, every other day, five times, saline 20.94%",13.0%
same,increase of CD86^+ M1-like TAMs,[19]; immunofluorescence,2.3 fold
same,increase of CD4^+ T cells,[19]; [24],2.5 fold
same,increase of CD8^+ T cells,[19]; [24],2.6 fold
same,decrease of CD206^+ M2-like TAMs versus saline,[20]; 5- to 10-μm radius,20%
same,number of CD86^+ M1-like TAMs near tumor cells,[20]; 5- to 10-μm radius,up to 6.22 × 10^4
same,CD4^+ T cell counts relative to saline,[20]; spatial distance 10 μm,4.0 fold
same,CD8^+ T cell counts relative to saline,[20]; spatial distance 10 μm,5.5 fold
same,CD86^+ counts relative to saline,[20]; spatial distance 10 μm (text: 5- to 10-μm radius),2.6 times
same,tumor fibrosis,[21],strongly inhibited
same,signal-to-noise ratio,EJ xenograft tumor [22],7.8 fold
same,time of highest tumor accumulation,EJ xenograft tumor [22],4 h
same,time to target tumor tissue,EJ xenograft tumor [22],≤ 1 h
same,tumor accumulation relative to PepCXCR4,EJ xenograft tumor [22]; 4 hours,nearly fourfold
same,retention in tumor tissue,EJ xenograft tumor [22]; nanofiber formed in situ,up to 48 hours
same,recurrence rate,[2],22%
same,survival rate at 60 days,[2],78%
same,body weight loss,C57BL/6 mice; C57BL/6 mice,without loss of body weight
same,severe systemic toxicity,"C57BL/6 mice; intravesical, treatment dose",did not induce severe systemic toxicity
same,signs of a deteriorating general condition,C57BL/6 mice; red skin or reduced food consumption,no signs of a deteriorating general condition
LGASWHRPDK [PepCXCR4],effect on viability of EJ cells,EJ cells [9],no substantial impact
same,effect on viability of RAW264.7 cells,RAW264.7 cells [10],no substantial impact
same,phosphorylation of Erk and Akt,[14],did not substantially alter
same,"tumor growth inhibition rate, EJ xenograft",EJ xenograft tumor [1],19%
same,fluorescence signal at the tumor site,orthotopic bladder tumor,evident fluorescence signals
same,CD4^+ T cells in whole tumor slice,[19]; [23],2.37%
same,tumor-infiltrating CD8^+ T cells in whole tumor slice,"[19]; MB49-Luc, C57BL/6, 500 μM, 100 μl, every other day, five times, saline 3.43%",4.04%
